# Screening data deposited in PubChem by NMMLSC.
# The list is not random: actives were taken first. Their share in the collection is about 2.3%.
# MEKK3 PB1 HTS: modulators (inhibitors or enhancers) of MEK5 binding to human MEKK3 PB1 domain; binding response (% of control), % at 10 µM; bead-based flow cytometry, Alexa488-MEK5 binding to MEKK3; actives lie on both sides; 0 = blocked by unlabeled MEK5, 100 = vehicle; 1.4% of 290,000 active; Q99759;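 active = binding response more than 3 SD above or below the average of its plate-row segment, actives on both sides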;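 note: Alexa488 bead fluorescence after subtracting the streptavidin-only scavenger bead signal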
# Target sequence (Q99759 whole entry, looked up, the tested form may be a part): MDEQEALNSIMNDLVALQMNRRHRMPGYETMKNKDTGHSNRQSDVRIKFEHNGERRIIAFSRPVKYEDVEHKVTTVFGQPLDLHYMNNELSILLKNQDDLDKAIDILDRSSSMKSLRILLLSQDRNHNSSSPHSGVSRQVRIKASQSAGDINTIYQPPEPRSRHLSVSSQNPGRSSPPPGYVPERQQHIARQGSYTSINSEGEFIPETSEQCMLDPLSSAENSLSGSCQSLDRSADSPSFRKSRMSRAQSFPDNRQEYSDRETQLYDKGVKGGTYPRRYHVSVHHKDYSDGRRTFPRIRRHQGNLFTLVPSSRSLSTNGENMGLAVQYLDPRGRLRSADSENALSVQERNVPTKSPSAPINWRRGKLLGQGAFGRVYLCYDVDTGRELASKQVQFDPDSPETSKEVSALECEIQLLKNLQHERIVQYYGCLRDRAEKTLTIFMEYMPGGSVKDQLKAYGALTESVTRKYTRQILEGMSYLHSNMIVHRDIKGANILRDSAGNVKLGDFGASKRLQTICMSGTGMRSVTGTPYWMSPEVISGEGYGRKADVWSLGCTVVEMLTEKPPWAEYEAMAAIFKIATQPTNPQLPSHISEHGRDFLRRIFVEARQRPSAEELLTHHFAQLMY
# MEKK2wt PB1 HTS: raises or lowers MEK5 binding to wildtype human MEKK2 PB1 domain. Q9Y2U5. 1.1% of 290,000 active. bead flow cytometry, Alexa488-MEK5 binding to MEKK2 WT; actives lie on both sides. binding response (% of control), % at 10 µM. AID 1531; in the data active = binding response below about 67% or above about 130%
# Arr AP2 block: inhibitors of human beta-arrestin and AP2 interaction | FITC-arrestin peptide / GST-AP2 beads, flow cytometry; AP2 beta2 appendage carries R879A mutation | inhibition, % at 10 µM | 0.31% of 340,000 active | AID 504490;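 active = inhibition above a set limit, near 3 SD of compounds lacking own fluorescence, cut at about 54% in these data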;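 note: plate controls were DMSO wells for no effect and 5 µM unlabelled arrestin peptide for full effect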
#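 System: GST-AP2 R879A glutathione beads | Also added: FITC-arrestin peptide, 50 nM | Times: 12 min plus 1 h, RT | Signal: Bead flow cytometry, FITC channel | Buffer or medium: PBS with 0.05% Tween 20 and 0.1% BSA | Read-out basis: Percent drop in bead-associated FITC signal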
# MEKK2 mut-MEK5: signal of MEK5 binding to mutant human MEKK2 PB1 domain; percent response, % at 10 µM; 0.35% of 290,000 active; bead flow cytometry, Alexa488-MEK5 binding to MEKK2 mutant; in the data active = percent response above about 24%, passing the limit was not always enough
# MEKK2wt confirm: raises or lowers MEK5 binding to wildtype human MEKK2, retest; binding response (% of control), % at 10 µM; 2.4% of 5,900 active; bead flow cytometry, Alexa488-MEK5 binding to MEKK2 WT; actives lie on both sides; shares compounds with MEKK3 PB1 HTS; AID 1892; in the data active = binding response below about 16% or above about 210%; inactive = in between
# MEKK2mut-MEK5: signal of MEK5 binding to mutant human MEKK2, retest; shares compounds with MEKK3 PB1 HTS; bead flow cytometry, Alexa488-MEK5 binding to MEKK2 mutant; percent response, % at 10 µM; 2% of 5,900 active; AID 1893; in the data active = percent response mostly above about 71%, no sharp cut-off; inactive = mostly below about 38%;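 note: higher means compound restores mutant binding toward wildtype level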
# MEKK3 confirm: MEKK3-MEK5 PB1 inhibition, single concentration confirmation; shares compounds with MEKK3 PB1 HTS; bead flow cytometry, Alexa488-MEK5 binding to MEKK3; stronger effect = lower value; binding response (% of control), % at 10 µM; 1.8% of 5,900 active; AID 1894;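 active = binding response below 72% of control, or above a set upper limit, though filed actives all read lower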;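 note: 100% = DMSO only wells and 0% = binding blocked by excess unlabeled MEK5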
# The depositor's hits bear a star; / = no result shown; [ ] = dose if it differs, or a comment.
SMILES,MEKK3 PB1 HTS,MEKK2wt PB1 HTS,Arr AP2 block,MEKK2 mut-MEK5,MEKK2wt confirm,MEKK2mut-MEK5,MEKK3 confirm
CCOc1ccc(/C=C2\SC(=S)N(Nc3ccccc3)C2=O)cc1OC,128*,66,34,-2,65,-16,93
CCN(CC)C(=S)Nc1ccc(OC)cc1,155*,113,-15,1,103,2,104
CC1CC2=C(C(=O)O1)C(C)Nc1ccccc1N2 (stereo not given),155*,105,3,1,102,-1,100
COc1ccccc1N=Nc1ccc(O)c2ncccc12,95,97,29,-2,/,/,/
CCOC(=O)c1c(C)[nH]c(C)c1C(=O)COC(=O)Cc1ccc(OC)c(OC)c1,/,/,-2,/,/,/,/
Cn1cnnc1Sc1ccc(C(=O)NCCC23CC4CC(CC(C4)C2)C3)cc1[N+](=O)[O-],100,95,14,8,/,/,/
COc1ccc(-c2nc(C(=O)NCCCN3CCOCC3)cc3c2[nH]c2ccccc23)cc1OC,105,137*,9,15,150,24,110
Brc1ccc(N=C/C=C/C=C/Nc2ccc(Br)cc2)cc1,46*[inhibitor],38*,4,140*,48,-30,64*
Cc1ccc(-c2nc(C#N)c(NCc3cccc4c3OCO4)o2)cc1,70*[inhibitor],80,12,-17,94,-6,100
CCOC(=O)C1CCN(C(=O)COC(=O)c2cc([N+](=O)[O-])ccc2N2CCOCC2)CC1,/,/,-7,/,/,/,/
Cc1cccc(NC(=O)CSc2nnc(-c3cc(C)[nH]n3)n2N)c1,99,103,-13,2,/,/,/
O=C(O)/C=C/c1cnn(-c2ccccc2)c1,103,102,-20,0,/,/,/
CCN(C(=O)CSc1nc2ccccc2c(=O)n1C(C)COC)C1CCS(=O)(=O)C1 (stereo not given),100,87,-13,-7,/,/,/
COc1ccc(Cl)cc1N(C(=O)Nc1cccc(Cl)c1)C1=NCC(C)S1 (stereo not given),129*,108,6,0,108,2,106
Cc1ccc(N/C=C/c2onc(C)c2[N+](=O)[O-])cc1,37*[inhibitor],33*[inhibitor],-7,-13,97,-4,100
COc1ccc(-c2csc(NC(=O)c3cccc(S(=O)(=O)N4CCN(C)CC4)c3)n2)cc1,72*[inhibitor],102,-4,-8,125,43,106
O=C(NCCCN1CCCCCC1)C1CC(=O)N(CCc2ccccc2)C1 (stereo not given),81,147*,-3,25*,154,25,94
Cc1ccc2nc(/N=C(\N)NC(=O)NC3CCCCC3)nc(C)c2c1,103,141*,13,25,135,27,108
O=C(CNCCC1=CCCCC1)Nc1ccc(N2CCCCCC2)cc1,105,188*,27,29,194,56,112
CN1CCN(S(=O)(=O)c2ccc(NC(=O)c3ccccc3Cl)cc2)CC1,100,105,31,2,/,/,/
N#Cc1nc(-c2ccccc2)oc1NCC1CCCO1 (stereo not given),147*,112,-1,0,92,-8,96
Cc1nc2ccc(NC(=O)c3ccco3)cc2nc1C,87,83,39,-13,/,/,/
c1ccc2c(NCCc3c[nH]c4ccccc34)c3ccccc3nc2c1,112,220*,24,48*,176,46,106
COCCn1c(=O)[nH]c2cc(C(=O)Nc3cccc(C(C)=O)c3)ccc2c1=O,100,99,3,1,/,/,/
Cc1ccc(OC(=O)C23CC4CC(CC(C4)C2)C3)c(C)n1,96,95,13,-2,/,/,/
SMILES,MEKK3 PB1 HTS,MEKK2wt PB1 HTS,Arr AP2 block,MEKK2 mut-MEK5,MEKK2wt confirm,MEKK2mut-MEK5,MEKK3 confirm
COc1ccc(/C=N/NC(=O)c2[nH]c3ccc(Br)cc3c2-c2ccccc2)cc1,147*,103,0,0,96,-7,101
CCCNC(=O)NC(=O)COc1c(F)c(F)cc(F)c1F,97,98,13,13,/,/,/
COc1ccc(C(=O)Nc2ccccc2)cc1NC(=O)c1ccc([N+](=O)[O-])cc1,105,105,24,1,/,/,/
O=C(NCCCC1CCCC1)C1CCC(=O)N(Cc2ccc(Cl)cc2)C1 (stereo not given),94,97,40,-2,/,/,/
CC(C)Cc1nnc(NC(=O)CCC(=O)N2CCN(c3ccccc3F)CC2)s1,101,103,-2,2,/,/,/
O=C(CN(C(=O)CCC(=O)Nc1ccccn1)c1ccccc1F)NCc1ccc2c(c1)OCO2,100,101,11,-3,/,/,/
COc1ccc(NS(=O)(=O)c2ccc(/C=C/C(=O)O)cc2)cc1S(=O)(=O)N1CCOCC1,105,106,-4,3,/,/,/
COc1ccc(C(c2nnnn2CC2CCCO2)N2CCN(c3cccc(C)c3C)CC2)cc1 (stereo not given),122*,116,-4,15,106,2,107
CCN1CCN(c2cc(N3CCc4ccccc4C3)c(F)cc2[N+](=O)[O-])CC1,100,151*,9,39,153,22,110
CS(=O)(=O)c1ccc(CNC(=O)[C@]2(C(F)(F)F)C[C@H](CCc3ccccc3)CCCO2)cc1,81*[inhibitor],86,20,-6,93,-8,95
O=C(NCCN1CCN(Cc2ccccc2)CC1)Nc1cc(Cl)cc(Cl)c1,106,139*,-9,34,144,31,108
O=C(O)c1ccc2nc(CO)[nH]c2c1,2.0*[inhibitor],2.0*[inhibitor],-5,-16,107,0,102
Cc1ccc2[nH]cc(CCNC(=O)CN3C(=O)c4ccccc4C3=O)c2c1,147*,109,-10,-1,94,-11,91
CCOc1ccc(-c2nnc(SCC(=O)N3CCNC3=O)o2)cc1,/,/,-1,/,/,/,/
Cc1ccc(C(C)(C)C)c(OCCOCCN2CCCC2)c1,98,108,2,-1,/,/,/
O=C(c1ccc(CSc2nc3ccncc3[nH]2)cc1)N1CCCCC1,106,98,-1,-3,/,/,/
O=C(CN1CCN(C(=O)c2cccs2)CC1)NC1CCCCC1,81*[inhibitor],88,2,-11,96,-10,96
